Results reported in ChEMBL document CHEMBL1126849, “Synthesis of A-ring fluorinated derivatives of (17 alpha,20E/Z)-[125I]iodovinylestradiols: effect on receptor binding and receptor-mediated target tissue uptake” (J Med Chem, 1993).

Columns and labels:
Rattus norvegicus [1] = assay: Biodistribution in spleen of immature female rat after 3 hour administration of 3 micro Ci (111 kBq) in the absence of 60 microg estradiol; assay type: ADME, organism-based; settings: in vivo
Outline: (§1)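 Immature female Long Evans rats (21–24 days, 45–70 g), three to five per group, given 125I-labeled steroid (3 μCi, 111 kBq) by lateral tail vein without anesthesia. Vehicle: ethanol diluted in saline with 1% Tween-80, final ethanol 9%, 0.22 μm filtered. +E2 groups received 60 μg unlabeled estradiol co-injected. Killed under ether at set times; tissues KCl-washed, blotted, weighed, gamma counted; %ID/g, mean with SE.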

[2] = molecular target: Estrogen receptor (Mus musculus) (UniProt O08537+P19785); assay: Relative binding affinity (RBA) against murine cytoplasmic estrogen receptor incubated at 0-4 degree Celsius for 18 hours; assay type: protein assay
Outline: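 Competitive binding on murine uterine cytoplasmic extract with 20 nM [3H]estradiol and competitor steroids at 2 nM–20 μM, incubated 18 h at 0–4 °C. RBA = 100 × ratio of […] concentration giving 50% competition for specific binding. Mean of three experiments with SD.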

Rattus norvegicus [3] = assay: Biodistribution in blood of immature female rat after 12 hour administration of 3 micro Ci (111 kBq) in the absence of 60 microg estradiol; assay type: ADME, organism-based; settings: in vivo
Outline: (§2)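 Immature female Long Evans rats (21–24 days, 45–70 g), unanesthetized in retention cages, given 3 µCi (111 kBq) 125I-labeled steroid i.v. via lateral tail vein. Vehicle was ethanol diluted in saline containing 1% Tween-80, giving 9% ethanol final. The blocking group received 60 µg unlabeled estradiol co-injected. Rats were killed under ether by axillary bleeding, and tissues were KCl-washed and gamma-counted. Data are %ID/g, mean ± SE, n=3–5.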

Rattus norvegicus [4] = assay: Biodistribution in kidney of immature female rat after 12 hour administration of 3 micro Ci (111 kBq) in the absence of 60 microg estradiol; assay type: ADME, organism-based; settings: in vivo; outline: as §2
Rattus norvegicus [5] = assay: Biodistribution in uterus of immature female rat after 12 hour administration of 3 micro Ci (111 kBq) in the absence of 60 microg estradiol; assay type: ADME, organism-based; settings: in vivo
Outline: (§3)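 Immature female Long Evans rats (21–24 days, 45–70 g), 3–5 per group, unanesthetized in retention cages, given 3 μCi (111 kBq) 125I-labeled steroid by lateral tail vein. Vehicle: ethanol diluted with saline containing 1% Tween-80, final ethanol 9%. +E2 group co-injected 60 μg unlabeled estradiol (1 h only). Killed under ether; tissues KCl-washed, weighed, gamma-counted. Output: %ID/g (mean, SE) and uterus to blood or nontarget (muscle, spleen, lungs) ratios.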

Rattus norvegicus [6] = assay: Biodistribution in blood of immature female rat after 3 hour administration of 3 micro Ci (111 kBq) in the absence of 60 microg estradiol; assay type: ADME, organism-based; settings: in vivo; outline: as §2
Rattus norvegicus [7] = assay: Biodistribution in uterus / blood of immature female rat after 1 hr administration of 3 micro Ci (111 kBq) in the absence of 60 microg estradiol; assay type: ADME, organism-based; settings: in vivo
Outline: (§4)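 Same in vivo procedure: immature female Long Evans rats (21–24 days), three to five per group, 3 μCi (111 kBq) tracer i.v. via tail vein in 9% ethanol/saline/1% Tween-80, ± 60 μg estradiol co-injected at 1 h. Uterus %ID/g (gamma counting) divided by blood, or by nontarget organ (muscle, spleen, lungs), %ID/g to give ratios.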

Rattus norvegicus [8] = assay: Biodistribution in uterus / blood of immature female rat after 5 hour administration of 3 micro Ci (111 kBq) in the absence of 60 microg estradiol; assay type: ADME, organism-based; settings: in vivo; outline: as §4
Rattus norvegicus [9] = assay: Biodistribution in uterus / spleen, muscle, lungs of immature female rat after 1 hr administration of 3 micro Ci (111 kBq) in the absence of 60 microg estradiol; assay type: ADME, organism-based; settings: in vivo; outline: as §4
Rattus norvegicus [10] = assay: Biodistribution in kidney of immature female rat after 3 hour administration of 3 micro Ci (111 kBq) in the absence of 60 microg estradiol; assay type: ADME, organism-based; settings: in vivo; outline: as §2
Rattus norvegicus [11] = assay: Biodistribution in liver of immature female rat after 5 hour administration of 3 micro Ci (111 kBq) in the absence of 60 microg estradiol; assay type: ADME, organism-based; settings: in vivo; outline: as §2
Rattus norvegicus [12] = assay: Biodistribution in spleen of immature female rat after 12 hour administration of 3 micro Ci (111 kBq) in the absence of 60 microg estradiol; assay type: ADME, organism-based; settings: in vivo; outline: as §1
Rattus norvegicus [13] = assay: Biodistribution in uterus / spleen, muscle, lungs of immature female rat after 12 hour administration of 3 micro Ci (111 kBq) in the absence of 60 microg estradiol; assay type: ADME, organism-based; settings: in vivo; outline: as §3
Rattus norvegicus [14] = assay: Biodistribution in spleen of immature female rat after 5 hour administration of 3 micro Ci (111 kBq) in the absence of 60 microg estradiol; assay type: ADME, organism-based; settings: in vivo; outline: as §1
Rattus norvegicus [15] = assay: Biodistribution in kidney of immature female rat after 1 hr administration of 3 micro Ci (111 kBq) in the presence of (+E2); assay type: ADME, organism-based; settings: in vivo; outline: as §2
Rattus norvegicus [16] = assay: Biodistribution in muscle of immature female rat after 1 hr administration of 3 micro Ci (111 kBq) in the absence of 60 microg estradiol; assay type: ADME, organism-based, Muscle tissue; settings: in vivo; outline: as §1
Rattus norvegicus [17] = assay: Biodistribution in uterus / spleen, muscle, lungs of immature female rat after 1 hr administration of 3 micro Ci (111 kBq) in the presence of (+E2); assay type: ADME, organism-based; settings: in vivo; outline: as §4
Rattus norvegicus [18] = assay: Biodistribution in thyroid of immature female rat after 5 hour administration of 3 micro Ci (111 kBq) in the absence of 60 microg estradiol; assay type: ADME, organism-based, Thyroid gland; settings: in vivo; outline: as §1
Rattus norvegicus [19] = assay: Biodistribution in fat of immature female rat after 1 hr administration of 3 micro Ci (111 kBq) in the absence of 60 microg estradiol; assay type: ADME, organism-based, Adipose tissue; settings: in vivo; outline: as §2
Rattus norvegicus [20] = assay: Biodistribution in lungs of immature female rat after 12 hour administration of 3 micro Ci (111 kBq) in the absence of 60 microg estradiol; assay type: ADME, organism-based, Lung; settings: in vivo; outline: as §1
Rattus norvegicus [21] = assay: Biodistribution in lungs of immature female rat after 1 hr administration of 3 micro Ci (111 kBq) in the presence of (+E2); assay type: ADME, organism-based, Lung; settings: in vivo; outline: as §2
Rattus norvegicus [22] = assay: Biodistribution in uterus of immature female rat after 1 hr administration of 3 micro Ci (111 kBq) in the absence of 60 microg estradiol; assay type: ADME, organism-based; settings: in vivo; outline: as §3
Rattus norvegicus [23] = assay: Biodistribution in fat of immature female rat after 1 hr administration of 3 micro Ci (111 kBq) in the presence of (+E2); assay type: ADME, organism-based, Adipose tissue; settings: in vivo; outline: as §2
Rattus norvegicus [24] = assay: Biodistribution in lungs of immature female rat after 3 hour administration of 3 micro Ci (111 kBq) in the absence of 60 microg estradiol; assay type: ADME, organism-based, Lung; settings: in vivo; outline: as §1
Rattus norvegicus [25] = assay: Biodistribution in spleen of immature female rat after 1 hr administration of 3 micro Ci (111 kBq) in the absence of 60 microg estradiol; assay type: ADME, organism-based; settings: in vivo; outline: as §1
Rattus norvegicus [26] = assay: Biodistribution in thyroid of immature female rat after 12 hour administration of 3 micro Ci (111 kBq) in the absence of 60 microg estradiol; assay type: ADME, organism-based, Thyroid gland; settings: in vivo; outline: as §1
Rattus norvegicus [27] = assay: Biodistribution in thyroid of immature female rat after 3 hour administration of 3 micro Ci (111 kBq) in the absence of 60 microg estradiol; assay type: ADME, organism-based, Thyroid gland; settings: in vivo; outline: as §1
Rattus norvegicus [28] = assay: Biodistribution in blood of immature female rat after 1 hr administration of 3 micro Ci (111 kBq) in the absence of 60 microg estradiol; assay type: ADME, organism-based; settings: in vivo; outline: as §2
Rattus norvegicus [29] = assay: Biodistribution in thyroid of immature female rat after 1 hr administration of 3 micro Ci (111 kBq) in the presence of (+E2); assay type: ADME, organism-based, Thyroid gland; settings: in vivo; outline: as §1
Rattus norvegicus [30] = assay: Biodistribution in blood of immature female rat after 1 hr administration of 3 micro Ci (111 kBq) in the presence of (+E2); assay type: ADME, organism-based; settings: in vivo; outline: as §2

Chain of Estrogen receptor (Mus musculus) (O08537 whole entry, looked up): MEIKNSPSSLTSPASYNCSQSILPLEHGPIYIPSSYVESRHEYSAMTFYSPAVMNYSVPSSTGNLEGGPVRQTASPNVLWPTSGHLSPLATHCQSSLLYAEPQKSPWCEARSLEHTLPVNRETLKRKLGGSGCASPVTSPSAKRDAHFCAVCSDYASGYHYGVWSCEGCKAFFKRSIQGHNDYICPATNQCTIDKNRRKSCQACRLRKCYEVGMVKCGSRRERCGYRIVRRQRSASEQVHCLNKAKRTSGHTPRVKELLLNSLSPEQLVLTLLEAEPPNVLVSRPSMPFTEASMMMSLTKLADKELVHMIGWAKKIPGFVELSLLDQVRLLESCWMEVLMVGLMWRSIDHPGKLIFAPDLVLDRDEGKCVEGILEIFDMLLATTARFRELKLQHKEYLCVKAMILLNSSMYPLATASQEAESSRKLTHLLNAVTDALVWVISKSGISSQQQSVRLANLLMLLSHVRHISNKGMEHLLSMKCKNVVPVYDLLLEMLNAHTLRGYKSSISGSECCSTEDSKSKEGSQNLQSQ
Chain of Estrogen receptor (Mus musculus) (P19785 whole entry, looked up): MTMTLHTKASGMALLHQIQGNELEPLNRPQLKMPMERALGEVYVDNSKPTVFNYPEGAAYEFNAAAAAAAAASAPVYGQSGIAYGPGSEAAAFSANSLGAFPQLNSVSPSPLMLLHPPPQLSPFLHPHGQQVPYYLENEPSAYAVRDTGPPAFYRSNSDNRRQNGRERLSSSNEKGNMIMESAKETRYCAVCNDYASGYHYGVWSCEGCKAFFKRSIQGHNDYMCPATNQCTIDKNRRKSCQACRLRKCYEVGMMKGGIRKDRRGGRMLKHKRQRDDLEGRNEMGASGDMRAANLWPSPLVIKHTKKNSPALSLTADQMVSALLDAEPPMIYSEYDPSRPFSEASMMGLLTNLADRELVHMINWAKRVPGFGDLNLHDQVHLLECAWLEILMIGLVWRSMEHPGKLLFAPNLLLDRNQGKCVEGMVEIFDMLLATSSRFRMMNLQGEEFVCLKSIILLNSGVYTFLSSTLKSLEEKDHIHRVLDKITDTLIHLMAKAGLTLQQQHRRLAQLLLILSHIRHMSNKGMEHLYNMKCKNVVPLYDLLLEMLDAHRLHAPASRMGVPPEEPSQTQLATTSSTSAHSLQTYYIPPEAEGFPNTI

Row | Structure (SMILES) | ID/g (Rattus norvegicus [1]) | RBA [2] | ID/g (Rattus norvegicus [3]) | ID/g (Rattus norvegicus [4]) | ID/g (Rattus norvegicus [5]) | ID/g (Rattus norvegicus [6]) | uterus-to-blood ratio of %ID/g (Rattus norvegicus [7]) | uterus to blood ratio (Rattus norvegicus [8]) | ID/g (Rattus norvegicus [10]) | ID/g (Rattus norvegicus [11]) | ID/g (Rattus norvegicus [12]) | ID/g (Rattus norvegicus [14]) | ID/g (Rattus norvegicus [15]) | ID/g (Rattus norvegicus [16]) | ID/g (Rattus norvegicus [18]) | ID/g (Rattus norvegicus [19]) | ID/g (Rattus norvegicus [20]) | ID/g (Rattus norvegicus [21]) | ID/g (Rattus norvegicus [22]) | ID/g (Rattus norvegicus [23]) | also measured
1 | CO[C@H]1C[C@@]2(C)[C@@H](CC[C@@]2(O)/C=C\I)[C@@H]2CCc3c(ccc(O)c3F)[C@H]21 | 0.72% | 37.9 | 0.25% | 1.23% | 8.31% | 0.56% | 10.55% | 20.08% | 1.08% | 1.42% | 0.7% | 0.66% | 1.36% | 0.66% | 2369% | 1.43% | 0.37% | 0.95% | 6.87% | 1.82% | uterus-to-nontarget tissue uptake ratio (Rattus norvegicus [9]): 7.3%; uterus to nontarget tissue ratio (Rattus norvegicus [13]): 19.35%; uterus-to-nontarget tissue uptake ratio (Rattus norvegicus [17]): 1.11%; ID/g (Rattus norvegicus [24]): 0.66%; ID/g (Rattus norvegicus [25]): 2.04%; ID/g (Rattus norvegicus [26]): 4651%; ID/g (Rattus norvegicus [27]): 1446%; ID/g (Rattus norvegicus [28]): 0.66%; ID/g (Rattus norvegicus [29]): 441%
2 | C[C@]12CC[C@@H]3c4cc(F)c(O)cc4CC[C@H]3[C@@H]1CC[C@@]2(O)/C=C/I | 0.32% | 6.2 | 0.08% | 0.06% | 0.08% | 0.42% | 2.21% | 1.15% | 0.47% | 2.12% | 0.05% | 0.27% | 0.66% | 0.73% | 43.46% | 3.45% | 0.1% | 0.93% | 1% | 2.93% | ID/g (Rattus norvegicus [30]): 0.49%; ID/g (Rattus norvegicus [24]): 0.48%; ID/g (Rattus norvegicus [25]): 0.57%; ID/g (Rattus norvegicus [26]): 163%; ID/g (Rattus norvegicus [27]): 39.1%; ID/g (Rattus norvegicus [28]): 0.53%; ID/g (Rattus norvegicus [29]): 22%
3 | CO[C@H]1C[C@@]2(C)[C@@H](CC[C@@]2(O)/C=C\I)[C@@H]2CCc3cc(O)c(F)cc3[C@H]21 |  | 27.9 |  |  |  |  |  |  |  |  |  |  |  |  |  |  |  |  |  |  | 
4 | CO[C@H]1C[C@@]2(C)[C@@H](CC[C@@]2(O)/C=C/I)[C@@H]2CCc3c(ccc(O)c3F)[C@H]21 |  | 27.7 |  |  |  |  |  |  |  |  |  |  |  |  |  |  |  |  |  |  | 
